ChEMBL document CHEMBL3407440, “Monocarbonyl analogs of curcumin inhibit growth of antibiotic sensitive and resistant strains of Mycobacterium tuberculosis” (Eur J Med Chem, 2015)
pIC50: −log10 of the molar value. Calls of active or inactive are those of the source. The calls are words filed in the database; no cut-off is given here.

Experiments:
[1] = system: Mycobacterium marinum; test: Antituberculosis activity against Mycobacterium marinum assessed as growth inhibition after 72 hrs by liquid culture assay; type: functional, organism-based
Procedure, shortened: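 Mm 1218R grown in 7H9-ADC (0.025% Tween 80) to OD600 0.35, then diluted to OD600 0.04. Cultured 72 h with analog in DMSO at 0.780–100 µM (twofold steps), in duplicate, alongside no-drug and 1% DMSO vehicle controls. Mean ± SEM of three experiments.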

[2] = system: Mycobacterium marinum; test: Antituberculosis activity against Mycobacterium marinum assessed as diameter of zone of inhibition at 100 mM incubated for 7 days by disk diffusion assay; type: functional; conditions: 168 h, read-out: DIZ
Procedure, shortened: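 Mm 1218R grown in 7H9-ADC (0.025% Tween 80) to OD600 0.35, diluted to OD600 0.04, spread on 7H10-OADC agar and air-dried 10 min. A 6 mm disk received 10 µl of 100 mM analog (in DMSO or water). Plates were incubated 7 days at 30 °C in 5% CO2 (legend: 32 °C), three plates per analog. The bacteria-free zone around the disk was measured.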

[3] = Cmax in CD1 male mouse at 50 mg/kg, po; type: ADME, organism-based; set-up: dose 50 mg/kg, route oral; conditions: in vivo
[4] = Tmax in CD1 male mouse at 50 mg/kg, po; type: ADME, organism-based; set-up: dose 50 mg/kg, route oral; conditions: in vivo
[5] = Half life in CD1 male mouse at 50 mg/kg, po; type: ADME, organism-based; set-up: dose 50 mg/kg, route oral; conditions: in vivo
[6] = system: Mycobacterium tuberculosis; test: Antituberculosis activity against Mycobacterium tuberculosis H37Rv assessed as zone of inhibition at 100 mM incubated for 28 days by disk diffusion assay; type: functional, organism-based; conditions: 672 h
Procedure, shortened: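 Disk diffusion on Mtb H37Rv plates: disk loaded with 100 mM analog, plates incubated 28 days at 37 °C, then zone of inhibition measured.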

[7] = system: Mycobacterium tuberculosis; test: Antituberculosis activity against Mycobacterium tuberculosis Beijing F2 assessed as growth inhibition after 72 hrs by liquid culture assay; type: functional, organism-based; conditions: Beijing F2, 72 h
[8] = system: Mycobacterium tuberculosis; test: Antituberculosis activity against Mycobacterium tuberculosis H37Rv assessed as growth inhibition after 72 hrs by liquid culture assay; type: functional, organism-based
[9] = system: Mycobacterium marinum; test: Antituberculosis activity against rifampicin-resistant Mycobacterium marinum assessed as growth inhibition after 72 hrs by liquid culture assay; type: functional, organism-based
Procedure, shortened: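 Rifampicin-resistant Mm 1218R^rifR cultured in 7H9-ADC broth with DMSO, rifampicin or analog at varied concentrations for 72 h. Growth read as OD600 and normalized to untreated culture; IC50 derived. Mean ± SEM of three experiments.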

[10] = Cmax in CD2F1 male mouse at 10 mg/kg, po; type: ADME, organism-based; set-up: dose 10 mg/kg, route oral; conditions: in vivo
[11] = Cmax in CD2F1 male mouse at 10 mg/kg, ip; type: ADME, organism-based; set-up: dose 10 mg/kg, route intraperitoneal; conditions: in vivo
[12] = Tmax in CD2F1 male mouse at 10 mg/kg, ip; type: ADME, organism-based; set-up: dose 10 mg/kg, route intraperitoneal; conditions: in vivo
[13] = Half life in CD2F1 male mouse at 10 mg/kg, po; type: ADME, organism-based; set-up: dose 10 mg/kg, route oral; conditions: in vivo
[14] = Tmax in CD2F1 male mouse at 10 mg/kg, po; type: ADME, organism-based; set-up: dose 10 mg/kg, route oral; conditions: in vivo
[15] = Half life in CD2F1 male mouse at 10 mg/kg, ip; type: ADME, organism-based; set-up: dose 10 mg/kg, route intraperitoneal; conditions: in vivo
[16] = Tmax in Swiss Webster male mouse at 12.5 mg/kg, ip; type: ADME, organism-based; set-up: dose 12.5 mg/kg, route intraperitoneal; conditions: in vivo
[17] = Half life in Swiss Webster male mouse at 12.5 mg/kg, ip; type: ADME, organism-based; set-up: dose 12.5 mg/kg, route intraperitoneal; conditions: in vivo
[18] = Cmax in Swiss Webster male mouse at 12.5 mg/kg, ip; type: ADME, organism-based; set-up: dose 12.5 mg/kg, route intraperitoneal; conditions: in vivo
[19] = system: Mycobacterium marinum; test: Potentiation of antituberculosis activity against Mycobacterium marinum assessed as UBS-109-induced growth inhibition at 0.3 uM after 72 hrs by liquid culture assay; type: functional, organism-based
Procedure, shortened: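 Mm cultured in 7H9-ADC broth with rifampicin (0.250–4 µg/mL) alone or combined with analog (6.250–100 µM), in duplicate, with no-drug and 1% DMSO controls. OD600 read after 72 h and normalized to vehicle. Combinations compared with each agent alone by nonparametric ANOVA. Mean ± SEM of three experiments.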

`O=C1/C(=C/c2ccccn2)CNC[C@H]1Cc1ccccn1` showed a pIC50 [1] of 4.30 and a zone of inhibition at 100000 µM [2] of 4.6 mm.
`CN1C/C(=C\c2ccccn2)C(=O)/C(=C/c2ccccn2)C1` showed a Cmax [3] of 131 ng/mL, a pIC50 [1] of 5.00 and a Tmax [4] of 0.5 h. It also gave a half-life [5] of 3.7 h, a pIC50 [6] of 5.40 and a pIC50 [7] of 4.70. For the same compound, the pIC50 [8] was 5.00, the zone of inhibition at 100000 µM [2] was 5.7 mm and the pIC50 [9] was 5.40.
For `COC(=O)CCC(=O)N1C/C(=C\c2ccccc2F)C(=O)/C(=C/c2ccccc2F)C1`, the zone of inhibition at 100000 µM [2] was 1.8 mm.
For `O=C1C(Cc2ccccn2)CNCC1Cc1ccccn1` (stereo unspecified), the zone of inhibition at 100000 µM [2] was 0 mm.
Work on `O=C1/C(=C/c2ccccc2F)CNC/C1=C\c1ccccc1F` yielded a pIC50 [1] of 4.60, a Cmax [10] of 275 ng/mL and a Cmax [11] of 259 ng/mL. For the same compound, the Tmax [12] was 3 min, the pIC50 [7] was 4.30 and the half-life [13] was 2.95 h. For the same compound, the pIC50 [8] was 4.70, the zone of inhibition at 100000 µM [2] was 2.6 mm and the Tmax [14] was 3 min. For the same compound, the half-life [15] was 3.65 h.
In the case of `O=C1/C(=C/c2ccccn2)CNC/C1=C\c1ccccn1`, the Tmax [16] was 0.25 h, the zone of inhibition at 100000 µM [2] was 4.7 mm and the half-life [17] was 2.2 h. It also gave a Cmax [18] of 1070 ng/mL.
For `CO[C@H]1/C=C/O[C@@]2(C)Oc3c(C)c(O)c4c(O)c(c(/C=N/N5CCN(C)CC5)c(O)c4c3C2=O)NC(=O)/C(C)=C\C=C\[C@H](C)[C@H](O)[C@@H](C)[C@@H](O)[C@@H](C)[C@H](OC(C)=O)[C@@H]1C`, the Activity [19] was “inactive”.
Compound `COc1cc(/C=C/C(=O)CC(=O)/C=C/c2ccc(O)c(OC)c2)ccc1O` [CURCUMIN] has a zone of inhibition at 100000 µM [2] of 1.1 mm.
With `O=C1/C(=C/c2ccccn2)CSC/C1=C\c1ccccn1` the zone of inhibition at 100000 µM [2] was 2.7 mm.
`CN1C/C(=C\c2ccccc2F)C(=O)/C(=C/c2ccccc2F)C1` showed a zone of inhibition at 100000 µM [2] of 1.4 mm.
